Experimental data published in ChEMBL document CHEMBL4689842, “EUbOPEN Chemogenomics Library wave 1” (2021).

Legend:
Assay type in all cases: toxicity, cell-based
Fibroblast [1] = assay: Multiplex assay against human fibroblast
How it was run: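 Imaging took place on a CQ1 microscope at 37°C and 5% CO2 once compound had been added to live cells stained at seeding with Hoechst33342, BioTracker Green Microtubule Cytoskeleton Dye, MitoTracker Red and Annexin V Alexa Fluor 680. CellPathfinder machine-learning gating classed cells as Hoechst high-intensity objects or normal cells, classed normal cells as having healthy, pyknosed or fragmented nuclei, and classed pyknosed cells as mitotic or apoptotic. Tubulin, mitochondrial-mass and membrane-permeability phenotypes are per cents of the healthy-nucleus cells.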

U2OS = assay: Incucyte cell viability with U2OS; settings: human, 10 µM, compound concentration 10 uM; also: filed as whole numbers so only -1 and 0 and 1 occur
Fibroblast [2] = assay: Incucyte cell viability with human fibroblast; settings: 10 µM, compound concentration 10 uM; also: filed as whole numbers so only -1 and 0 and 1 occur
[3] = 24 h, 10 µM, compound concentration 10 uM, replicate 1
[4] = 24 h, 10 µM, compound concentration 10 uM, replicate 2
[5] = 48 h, 1 µM, compound concentration 1 uM, replicate 1
[6] = 48 h, 1 µM, compound concentration 1 uM, replicate 2
[7] = 48 h, 10 µM, compound concentration 10 uM, replicate 1
[8] = 48 h, 10 µM, compound concentration 10 uM, replicate 2
[9] = 6 h, replicate number 1, timepoint 6 hours
[10] = 12 h, replicate number 1, timepoint 12 hours
[11] = 18 h, replicate number 1, timepoint 18 hours
[12] = 24 h, replicate number 1, timepoint 24 hours

Q: Which “Population Membrane Permeable-Phenotype (%)” value (Fibroblast [1]; [3]) does the source give for CC(C)[C@H](CO)Nc1nc(Nc2cccc(Cl)c2)c2ncn(C(C)C)c2n1 [PURVALANOLA] here?
A: 16%

Q: And the “Population Mitochondria Different-Phenotype (%)” value (Fibroblast [1]; [3])?
A: 63%

Q: What about the “Population Mitotic Cells (%)” value (Fibroblast [1]; [3]) of the same compound?
A: 27%

Q: And the “Population Normal (%)” value (Fibroblast [1]; [3])?
A: 79%

Q: What about the “Population Pyknosed Nuclei (%)” value (Fibroblast [1]; [3]) of the same compound?
A: 25%

Q: What about the “Population Tubulin-Different-Phenotype (%)” value (Fibroblast [1]; [3]) of the same compound?
A: 94%

Q: What about the “Total Cell Count” value (Fibroblast [1]; [3]) of the same compound?
A: 145

Q: What about the “Population Apoptotic (%)” value (Fibroblast [1]; [4]) of the same compound?
A: 80%

Q: And the “Population Fragmented Nuclei (%)” value (Fibroblast [1]; [4])?
A: 16%

Q: What about the “Population Healthy Nuclei (%)” value (Fibroblast [1]; [4]) of the same compound?
A: 65%

Q: What about the “Population Hoechst High Intensity Objects (%)” value (Fibroblast [1]; [4]) of the same compound?
A: 8%

Q: What about the “Population Membrane Permeable-Phenotype (%)” value (Fibroblast [1]; [4]) of the same compound?
A: 50%

Q: And the “Population Mitochondria Different-Phenotype (%)” value (Fibroblast [1]; [4])?
A: 100%

Q: And the “Population Mitotic Cells (%)” value (Fibroblast [1]; [4])?
A: 20%

Q: What about the “Population Normal (%)” value (Fibroblast [1]; [4]) of the same compound?
A: 91%

Q: And the “Population Pyknosed Nuclei (%)” value (Fibroblast [1]; [4])?
A: 17%

Q: What about the “Population Tubulin-Different-Phenotype (%)” value (Fibroblast [1]; [4]) of the same compound?
A: 100%

Q: What about the “Total Cell Count” value (Fibroblast [1]; [4]) of the same compound?
A: 66

Q: What about the “Population Apoptotic (%)” value (Fibroblast [1]; [5]) of the same compound?
A: 60%

Q: And the “Population Fragmented Nuclei (%)” value (Fibroblast [1]; [5])?
A: 39%

Q: And the “Population Healthy Nuclei (%)” value (Fibroblast [1]; [5])?
A: 51%

Q: And the “Population Hoechst High Intensity Objects (%)” value (Fibroblast [1]; [5])?
A: 19%

Q: What about the “Population Membrane Permeable-Phenotype (%)” value (Fibroblast [1]; [5]) of the same compound?
A: 23%

Q: And the “Population Mitochondria Different-Phenotype (%)” value (Fibroblast [1]; [5])?
A: 4%

Q: And the “Population Mitotic Cells (%)” value (Fibroblast [1]; [5])?
A: 40%

Q: What about the “Population Normal (%)” value (Fibroblast [1]; [5]) of the same compound?
A: 80%

Q: What about the “Population Pyknosed Nuclei (%)” value (Fibroblast [1]; [5]) of the same compound?
A: 9%

Q: And the “Population Tubulin-Different-Phenotype (%)” value (Fibroblast [1]; [5])?
A: 49%

Q: And the “Total Cell Count” value (Fibroblast [1]; [5])?
A: 203

Q: And the “Population Apoptotic (%)” value (Fibroblast [1]; [6])?
A: 50%

Q: And the “Population Fragmented Nuclei (%)” value (Fibroblast [1]; [6])?
A: 23%

Q: And the “Population Healthy Nuclei (%)” value (Fibroblast [1]; [6])?
A: 73%

Q: What about the “Population Hoechst High Intensity Objects (%)” value (Fibroblast [1]; [6]) of the same compound?
A: 8%

Q: And the “Population Membrane Permeable-Phenotype (%)” value (Fibroblast [1]; [6])?
A: 16%

Q: And the “Population Mitochondria Different-Phenotype (%)” value (Fibroblast [1]; [6])?
A: 0%

Q: And the “Population Mitotic Cells (%)” value (Fibroblast [1]; [6])?
A: 50%

Q: What about the “Population Normal (%)” value (Fibroblast [1]; [6]) of the same compound?
A: 91%

Q: What about the “Population Pyknosed Nuclei (%)” value (Fibroblast [1]; [6]) of the same compound?
A: 2%

Q: And the “Population Tubulin-Different-Phenotype (%)” value (Fibroblast [1]; [6])?
A: 34%

Q: And the “Total Cell Count” value (Fibroblast [1]; [6])?
A: 74

Q: And the “Population Apoptotic (%)” value (Fibroblast [1]; [7])?
A: 85%

Q: And the “Population Fragmented Nuclei (%)” value (Fibroblast [1]; [7])?
A: 32%

Q: What about the “Population Healthy Nuclei (%)” value (Fibroblast [1]; [7]) of the same compound?
A: 49%

Q: And the “Population Hoechst High Intensity Objects (%)” value (Fibroblast [1]; [7])?
A: 17%

Q: What about the “Population Membrane Permeable-Phenotype (%)” value (Fibroblast [1]; [7]) of the same compound?
A: 11%

Q: And the “Population Mitochondria Different-Phenotype (%)” value (Fibroblast [1]; [7])?
A: 79%

Q: And the “Population Mitotic Cells (%)” value (Fibroblast [1]; [7])?
A: 15%

Q: And the “Population Normal (%)” value (Fibroblast [1]; [7])?
A: 82%

Q: What about the “Population Pyknosed Nuclei (%)” value (Fibroblast [1]; [7]) of the same compound?
A: 18%

Q: And the “Population Tubulin-Different-Phenotype (%)” value (Fibroblast [1]; [7])?
A: 92%

Q: What about the “Total Cell Count” value (Fibroblast [1]; [7]) of the same compound?
A: 131

Q: And the “Population Apoptotic (%)” value (Fibroblast [1]; [8])?
A: 50%

Q: What about the “Population Fragmented Nuclei (%)” value (Fibroblast [1]; [8]) of the same compound?
A: 37%

Q: What about the “Population Healthy Nuclei (%)” value (Fibroblast [1]; [8]) of the same compound?
A: 60%

Q: What about the “Population Hoechst High Intensity Objects (%)” value (Fibroblast [1]; [8]) of the same compound?
A: 18%

Q: And the “Population Membrane Permeable-Phenotype (%)” value (Fibroblast [1]; [8])?
A: 7%

Q: And the “Population Mitochondria Different-Phenotype (%)” value (Fibroblast [1]; [8])?
A: 59%

Q: What about the “Population Mitotic Cells (%)” value (Fibroblast [1]; [8]) of the same compound?
A: 50%

Q: What about the “Population Normal (%)” value (Fibroblast [1]; [8]) of the same compound?
A: 81%

Q: And the “Population Pyknosed Nuclei (%)” value (Fibroblast [1]; [8])?
A: 2%

Q: And the “Population Tubulin-Different-Phenotype (%)” value (Fibroblast [1]; [8])?
A: 96%

Q: What about the “Total Cell Count” value (Fibroblast [1]; [8]) of the same compound?
A: 117

Q: And the “Growth Rate” value (U2OS; [9])?
A: 0

Q: What about the “Growth Rate” value (U2OS; [10]) of the same compound?
A: 0

Q: What about the “Growth Rate” value (U2OS; [11]) of the same compound?
A: 0

Q: And the “Growth Rate” value (U2OS; [12])?
A: 0

Q: What about the “Growth Rate” value (Fibroblast [2]; 0 h, replicate number 1, timepoint 0 hours) of the same compound?
A: 0

Q: What about the “Growth Rate” value (Fibroblast [2]; [9]) of the same compound?
A: 0

Q: What about the “Growth Rate” value (Fibroblast [2]; [10]) of the same compound?
A: 0

Q: And the “Growth Rate” value (Fibroblast [2]; [11])?
A: 0

Q: What about the “Growth Rate” value (Fibroblast [2]; [12]) of the same compound?
A: 0
